Assay [1] in a line: Antiproliferative activity against human C4-2B cells assessed as inhibition of cell viability after 48 hrs by MTT reduction assay. It is filed as functional, cell-based. The following applies: LNCaP C4-2B. The method in brief: (§1)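 Cells grown in RPMI-1640 or EMEM with 10% FBS at 37 °C under 5% CO2. Seeded at 1 × 10^4 cells/well for 12 h, then exposed to a range of compound concentrations for 48 h. Viability read by MTT reduction. 5-Fluorouracil was the positive control. Each assay was repeated three times, and IC50 reported as mean ± SD.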
Background: Tetrazolium dyes change colour on reduction, which living cells bring about.

Assay [2] is described as follows: Antiproliferative activity against human 22Rv1 cells assessed as inhibition of cell viability after 48 hrs by MTT reduction assay. The format is functional, cell-based, CWR22R. The following applies: 22Rv1, 48 h. The method, boiled down:
as §1

A short description of assay [3]: Antiproliferative activity against human 786-0 cells assessed as inhibition of cell viability after 48 hrs by MTT reduction assay. It is filed as functional, cell-based. Conditions: 786-0, 48 h. The method, boiled down: as §1
Assay [4] is described as follows: Antiproliferative activity against human A498 cells assessed as inhibition of cell viability after 48 hrs by MTT reduction assay. Conditions: A498, 48 h. It is filed as functional, cell-based. The method, boiled down: as §1
A short description of assay [5]: Antiproliferative activity against human ACHN cells assessed as inhibition of cell viability after 48 hrs by MTT reduction assay. The format is functional, cell-based. The method, boiled down:
as §1

Assay [6] in a line: Antiproliferative activity against human A375-S2 cells assessed as inhibition of cell viability after 48 hrs by MTT reduction assay. It is filed as functional, cell-based. Conditions: A375-S2, 48 h. The method, boiled down:
as §1

Assay [7] is described as follows: Antiinflammatory activity in mouse RAW264.7 cells assessed as inhibition of LPS-induced nitric oxide production after 24 hrs by Griess assay. Conditions: RAW264.7, 24 h. It is filed as functional, cell-based. The method, boiled down: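 RAW 264.7 macrophages seeded at 1 × 10^6 cells/well, then incubated 24 h at 37 °C with LPS (1 μg/mL), with or without test compounds. NO measured by Griess reagent (0.1% N-(1-naphthyl)ethylenediamine plus 1% sulfanilamide in 5% H3PO4), absorbance at 540 nm. NO concentration and inhibition rate calculated from a standard curve. Hydrocortisone served as positive control.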
(Griess reagent forms a coloured azo dye with nitrite.)

The text below walks through data of ChEMBL document CHEMBL3860025, “Antiproliferative and Anti-inflammatory Withanolides from Physalis angulata” (J Nat Prod, 2016).

Usually IC50 stands for the midpoint of a concentration-inhibition curve.

Each structure is given as a SMILES string.

Regarding `CC(=O)O[C@H]1C[C@@](O)([C@H](C)[C@H]2CC(C)=C(C)C(=O)O2)[C@@]2(C)CC[C@H]3[C@@H](C[C@H]4O[C@]45CC=CC(=O)[C@]35C)[C@@]12O`, the IC50 in assay [1] was 0.27 µM; in assay [2] it was 2.38 µM; in assay [3] it was 0.52 µM; in assay [4], 0.53 µM; in assay [5], 0.4 µM; in assay [6] it was 3.85 µM. Besides, the IC50 in assay [7] turned out to be 3.42 µM.

Regarding `CC(=O)O[C@H]1[C@@H]2O[C@]2([C@H](C)[C@H]2CC(C)=C(C)C(=O)O2)[C@@]2(C)CC[C@H]3[C@@H](C[C@@H](O)[C@@]4(Cl)CC=CC(=O)[C@]34C)[C@@]12O`, the IC50 is 1.07 µM in assay [1]; 2.28 µM in assay [2]; 0.69 µM in assay [3]; 0.52 µM in assay [4]; 0.78 µM in assay [5]; 5 µM in assay [6]. The IC50 in assay [7] was determined as 1.42 µM.

Take `CC(=O)O[C@H]1C[C@@](O)([C@H](C)[C@H]2CC(C)=C(C)C(=O)O2)[C@@]2(C)CC[C@H]3[C@@H](C[C@@H](O)[C@@]4(O)CC=CC(=O)[C@]34C)[C@@]12O`: the concentration for half-maximal inhibition (IC50) in assay [1], in assay [2], in assay [3], in assay [4], in assay [5] and in assay [6] was > 10 µM throughout. Moreover, the IC50 in assay [7] was > 100 µM.

On to `CC(=O)O[C@H]1C=C([C@H](C)[C@H]2CC(C)=C(C)C(=O)O2)[C@@]2(C)CC[C@H]3[C@@H](C[C@@H](O)[C@@]4(Cl)CC=CC(=O)[C@]34C)[C@]12O`, for which the IC50 in assay [1] stood at 0.51 µM; in assay [2], 0.48 µM; in assay [3] it was 0.42 µM; in assay [4], 0.42 µM; in assay [5], 4.8 µM; in assay [6], 3.37 µM. In assay [7], the IC50 was found to be 3.38 µM.

Regarding `CC1=C(C)C(=O)O[C@@H]([C@@H](C)C2=C[C@@H]3OC(C)(C)O[C@@]34[C@@H]3C[C@@H](O)[C@@]5(O)CC=CC(=O)[C@]5(C)[C@H]3CC[C@]24C)C1`, the IC50 in assay [1], in assay [2], in assay [3], in assay [4], in assay [5] and in assay [6] was > 10 µM in each case. Also, the IC50 in assay [7] turned out to be 55.9 µM.

Consider `CC(=O)O[C@H]1[C@@H]2O[C@]2([C@H](C)[C@H]2CC(C)=C(C)C(=O)O2)[C@@]2(C)CC[C@H]3[C@@H](C[C@H]4O[C@]45CC=CC(=O)[C@]35C)[C@@]12O`, for which the IC50 in assay [1], in assay [2], in assay [3], in assay [4], in assay [5] and in assay [6] was > 10 µM throughout. The IC50 in assay [7] stood at 2.54 µM.

Take `CC(=O)O[C@H]1C=C([C@H](C)[C@H]2CC(C)=C(C)C(=O)O2)[C@@]2(C)CC[C@H]3[C@@H](C[C@H]4O[C@]45CC=CC(=O)[C@]35C)[C@]12O`: the IC50 in assay [1] was determined as 0.18 µM; in assay [2], 0.63 µM; in assay [3], 0.66 µM; in assay [4], 0.66 µM; in assay [5], 1.08 µM; in assay [6], 3.39 µM. The IC50 in assay [7] stood at 3.02 µM.

As to `CO[C@H]1CC(=O)[C@]2(C)[C@H]3CC[C@]4(C)C([C@H](C)[C@H]5CC(C)=C(C)C(=O)O5)=C[C@H](OC(C)=O)[C@@]4(O)[C@@H]3C[C@H]3O[C@]32C1`, the IC50 in assay [1] was 1.15 µM; in assay [2] it was 2.23 µM; in assay [3], 2.43 µM; in assay [4], 4.7 µM; in assay [5] it was 7.5 µM; in assay [6], > 10 µM. In addition, in assay [7], the IC50 is 5.56 µM.

As for `CC(=O)O[C@H]1[C@@H]2O[C@]2([C@H](C)[C@H]2CC(C)=C(C)C(=O)O2)[C@@]2(C)CC[C@H]3[C@@H](C[C@@H](O)[C@@]4(O)CC=CC(=O)[C@]34C)[C@@]12O`, the IC50 in assay [1], in assay [2], in assay [3], in assay [4], in assay [5] and in assay [6] was > 10 µM in each case. Moreover, the IC50 in assay [7] is 59.5 µM.
